Reference: ChEMBL document CHEMBL1141449, “Diterpenes, sesquiterpenes, and a C15-acetogenin from the marine red alga Laurencia mariannensis” (2007)
Active and inactive are the calls of the source. No cut-off for these calls is given here.

Legend:
[1] = system: Escherichia coli; test: Antibacterial activity against Escherichia coli by standard agar diffusion test; format: functional
How it was run: (§1)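 Agar diffusion assay following a cited standard method. Read-out is the diameter of the growth-inhibition zone, in mm.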

[2] = system: Candida albicans; test: Antifungal activity against Candida albicans by standard agar diffusion test; format: functional, organism-based; how it was run: as §1
[3] = system: Staphylococcus aureus; test: Antibacterial activity against Staphylococcus aureus by standard agar diffusion test; format: functional; how it was run: as §1
[4] = system: Aspergillus niger; test: Antifungal activity against Aspergillus niger by standard agar diffusion test; format: functional, organism-based; how it was run: as §1

SMILES	inhibition zone (IZ) [1]	Activity [2]	inhibition zone (IZ) [3]	Activity [4]
C=C1CC[C@H](Br)C(C)(C)[C@]12CC[C@@]1(C)[C@H](C2)[C@](C)(O)[C@H](O)C[C@@H]1Br	6.5 mm	inactive	6.5 mm	inactive
CC/C(Br)=C/C=C\C1=C(Br)[C@H]2O[C@H](C=C=CBr)C[C@H]2O1 [LAURENMARIALLENE]	7 mm	inactive		inactive
C=C1CC[C@H](Br)C(C)(C)[C@@]12CCC(C)=C(Cl)C2		inactive		inactive
C=C[C@]1(C)CC[C@H]2C(C)=CC[C@@H](C)[C@]2(C)O1		inactive		inactive
